Data on three molecules can be found in article PMC5892780 (RMD Open, 2018).

A word on the Tmax: it is the time from dosing to the highest level.

Series [1] concerns adults with gout. As to the kind of experiment: Serum urate. Format: in vivo, human. A digest of the protocol:
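Gout patients were dosed orally once daily after a standardised breakfast, 7 days per treatment period. Serum was sampled at screening, baseline (day –1) and weekly for 4 weeks, within 30 min predose and at preset intervals up to 24 h postdose. Emax is the maximum percent change from baseline. A mixed-effects model used treatment and period as fixed effects, subject as random effect and baseline as covariate; data were pooled across cohorts.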

The subject of series [2] is adults with gout. As to the kind of experiment: Urinary xanthine and hypoxanthine excretion. Format: in vivo, human. Particulars: febuxostat 40 mg alone; urine. A digest of the protocol: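 Urine from gout patients on once-daily oral treatment (total catch, day –1 and weekly for 4 weeks, with a fixed water-loading schedule) was assayed for xanthine and hypoxanthine by LC/MS/MS. Assay performance was monitored with quality control samples prepared in blank matrix. These analytes served as a marker of the functional activity of the 40 mg partner-drug dose.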

The test system of series [3] is adults with gout. As to the kind of experiment: Safety assessment. To be noted: febuxostat 80 mg-alone group. The format is in vivo, human. In short, it runs like this: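 Subjects (sUA ≥8 mg/dL, creatinine clearance ≥60 mL/min) received colchicine 0.6 mg flare prophylaxis. Once-daily oral dosing with the test compounds was given after a standardised breakfast. Safety was monitored throughout and at day 42 (±2) follow-up: AEs coded by MedDRA V.17.0, clinical laboratory tests, vital signs, ECGs and physical examinations.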

Series [4] can be described thus: Plasma PK of febuxostat alone or in the presence of verinurad. Format: in vivo, human. To be noted: for GMR AUC0-24 / GMR Cmax: GMR (90% CI). In short, it runs like this:
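Adults with gout took the test compounds orally once daily, about 30 min after a standardised breakfast (approximately 650 kcal, 35% fat), in 7-day treatment periods. Blood was drawn weekly for 4 weeks, within 30 min predose and at intervals up to 24 h postdose. Plasma was separated by centrifugation, extracted by protein precipitation and analysed by LC/MS/MS. Cmax and AUC0-24 were compared by mixed-effects model (treatment fixed, subject random).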

In series [5] the test system is adults with gout. The series is described as follows: Urinary uric acid pharmacodynamics. Format: in vivo, human. In short, it runs like this:
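Total-catch urine was collected on day –1, then weekly for 4 weeks, in 1 h up to 2 or 10 h intervals. On collection days subjects drank 240 mL water on waking, 240 mL with the dose, ~160 mL/h for 12 h and 240 mL at 22 h. ReUR, AeUR, CLUR and FEUA were derived per time point per 24-h collection. Analysis used a mixed-effects model with baseline covariate.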

Series [6] can be described thus: Plasma and urine PK of verinurad in the presence of febuxostat. The format is in vivo, human. To be noted: for Tmax: human, plasma, oral; for fe0-24: urine, geometric mean (95% CI).
For another series, the system named is humans. Particulars: doses as low as 2.5 mg; cited from earlier work.
Another series relates to patients with gout. Particulars: lesinurad 400 mg vs lesinurad 200 mg plus febuxostat or febuxostat alone; cited from earlier work.
The mark [7] stands for this setting: febuxostat 40 mg + verinurad 2.5 mg vs febuxostat alone.
The mark [8] stands for this setting: febuxostat 40 mg + verinurad 5 mg vs febuxostat alone.
Setting [9] is: febuxostat 40 mg + verinurad 20 mg vs febuxostat alone.
[10] abbreviates: febuxostat 80 mg + verinurad 2.5 mg vs febuxostat alone.
The mark [11] stands for this setting: febuxostat 80 mg + verinurad 5 mg vs febuxostat alone.
[12] abbreviates: febuxostat 80 mg + verinurad 10 mg vs febuxostat alone.
The mark [13] stands for this setting: febuxostat 80 mg + verinurad 15 mg vs febuxostat alone.

`Cc1nc(-c2ccc(OCC(C)C)c(C#N)c2)sc1C(=O)O` [febuxostat]: the “Emax, maximum percent decrease in sUA from baseline” value was found to be 42% in the series with adults with gout [1] (febuxostat 40 mg alone) and 55% in the series on adults with gout [1] (febuxostat 80 mg alone). In addition, the “Increase in mean excretion of hypoxanthine” value with adults with gout [2] was determined as 527%. For the same molecule, in the series on adults with gout [2], the “Increase in mean excretion of xanthine” value is given as 1965%. Moreover, the “TEAE of severe intensity” value in the series on adults with gout [3] is recorded as “a severe case of hypertriglyceridaemia”. In addition, the “GMR AUC0-24” value in series [4] (setting [7]) is reported as 94.2 (88.1 to 101) %; in series [4] (setting [8]), 92.4 (89.0 to 95.8) %; in series [4] (setting [9]), 94.1 (89.4 to 99.0) %; in series [4] (setting [10]), 98.6 (94.5 to 103) %; in series [4] (setting [11]), 89.3 (82.8 to 96.3) %; in series [4] (setting [12]), 94.2 (90.7 to 97.9) %. The “GMR AUC0-24” value in series [4] (setting [13]) is recorded as 92.9 (84.1 to 103) %. The “GMR Cmax” value in series [4] (setting [7]) is 91.2 (69.3 to 120) %; in series [4] (setting [8]) it was 85.6 (75.7 to 96.7) %; in series [4] (setting [9]), 114 (92.0 to 141) %; in series [4] (setting [10]), 146 (130 to 165) %; in series [4] (setting [11]) it was 89.9 (68.8 to 117) %; in series [4] (setting [12]), 101 (87.9 to 116) %. For the same molecule, the “GMR Cmax” value in series [4] (setting [13]) is 123 (88.3 to 173) %. In series [4] (febuxostat 40 or 80 mg), the “Febuxostat exposures alone vs in combination with verinurad” value is on record as “equivalence”. Also, the “Mean maximum urinary uric acid excretion rate (ReUR) compared with baseline” value with adults with gout [5] (febuxostat 40 and 80 mg alone) is on record as “reduced below baseline”. The “Influence on FEUA” value in the series on adults with gout [5] (febuxostat 40 or 80 mg administered alone) is reported as “did not influence”. The “Influence on CLUR” value in the series with adults with gout [5] (febuxostat 40 or 80 mg administered alone, data not shown) is “did not influence”.

Regarding `CC(C)(Sc1ccncc1-c1ccc(C#N)c2ccccc12)C(=O)O` [verinurad], the Tmax in series [6] (Median Tmax of verinurad, range over verinurad 2.5-20 mg with febuxostat 40 or 80 mg) was 2.5 to 4 h; in series [6] (Tmax, verinurad 2.5 mg + febuxostat 40 mg, median (range)) it was 3.5 h; in series [6] (Tmax, verinurad 2.5 mg + febuxostat 80 mg, median (range)) it was 2.5 h; in series [6] (Tmax, verinurad 5 mg + febuxostat 40 mg, median (range)), 3.5 h; in series [6] (Tmax, verinurad 5 mg + febuxostat 80 mg, median (range)) it was 4 h; in series [6] (Tmax, verinurad 10 mg + febuxostat 40 mg, median (range)), 3 h. The Tmax worked out at 3 h in series [6] (Tmax, verinurad 10 mg + febuxostat 80 mg, median (range)); 3 h in series [6] (Tmax, verinurad 15 mg + febuxostat 40 mg, median (range)); 3 h in series [6] (Tmax, verinurad 20 mg + febuxostat 40 mg, median (range)). For the same molecule, the fe0-24 in series [6] (verinurad 2.5 mg + febuxostat 40 mg) is 0.661 (0.437 to 1.00) %; in series [6] (verinurad 2.5 mg + febuxostat 80 mg), 0.622 (0.347 to 1.11) %; in series [6] (verinurad 5 mg + febuxostat 40 mg) it was 0.657 (0.444 to 0.970) %; in series [6] (verinurad 5 mg + febuxostat 80 mg) it was 0.640 (0.392 to 1.05) %; in series [6] (verinurad 10 mg + febuxostat 40 mg) it was 0.810 (0.622 to 1.05) %; in series [6] (verinurad 10 mg + febuxostat 80 mg) it was 1.03 (0.710 to 1.49) %. Further, the fe0-24 was 0.692 (0.561 to 0.853) % in series [6] (verinurad 15 mg + febuxostat 40 mg), 0.816 (0.493 to 1.35) % in series [6] (verinurad 15 mg + febuxostat 80 mg) and 0.717 (0.542 to 0.949) % in series [6] (verinurad 20 mg + febuxostat 40 mg). For the same molecule, the “Verinurad Ae0-24 (amount excreted unchanged in urine)” value in series [6] (verinurad 2.5 mg with febuxostat 80 mg) is reported as 15.5 µg; in series [6] (verinurad 20 mg with febuxostat 40 mg), 143 µg. The “sUA lowering in humans” value with humans is “significant sUA lowering”.

On to `O=C(O)CSc1nnc(Br)n1-c1ccc(C2CC2)c2ccccc12` [lesinurad], for which the “Rates of renal adverse effects” value in the series with patients with gout is given as “increased rates of renal adverse effects”.
